In brackets after ≈: the same amount, converted by molar mass. Activity calls are given as the source filed them. The calls are words filed in the database; no cut-off is given here.
Key:
HepG2 = assay: Cytotoxicity against human HepG2 cells at 100 uM after 72 hrs by SRB assay; type: functional, cell-based
Procedure, shortened: (§1)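 SRB assay. Cells kept in DMEM with 10% FBS and 1% penicillin–streptomycin at 37 °C, 5% CO2. Seeded at 5 × 10^4 cells/mL, adapted overnight, then exposed to compounds for 72 h. Cells fixed with 10% TCA (30 min, 4 °C), stained with SRB for 30 min, washed with 1% acetic acid, OD read at 540 nm. Paclitaxel positive control; 0.05% DMSO negative control; triplicate.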

Staphylococcus aureus [1] = assay: Antimicrobial activity against methicillin-resistant Staphylococcus aureus EMRSA-15 after 18 hrs by MTT based broth dilution assay; type: functional; conditions: EMRSA-15, 18 h
Procedure, shortened: (§2)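 Strains grown 24 h at 37 °C on nutrient agar. Inoculum of 5 × 10^5 CFU set in 0.9% saline against a 0.5 McFarland standard. Compounds serially diluted 0.5–256 μg/mL in Mueller–Hinton broth, inoculated and incubated 18 h at 37 °C; DMSO control; norfloxacin positive control. MTT (5 mg/mL methanolic) added for 20 min; MIC is the lowest concentration with no growth (no yellow-to-blue change); at least three independent determinations.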

Enterococcus faecalis [2] = assay: Antimicrobial activity against Enterococcus faecalis FF11 at 40 ug/disk after 2 days by disc diffusion method; type: functional, organism-based
Procedure, shortened: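 Bacterial suspension (1 × 10^5 CFU/mL) spread on Mueller–Hinton agar. Paper disks (8 mm) carried 40 μL of a 1000 μg/mL acetone solution, dried, and were placed on the plate. Incubated 2 days at 37 °C; halo diameter measured; mean ± standard error of three replications; azithromycin positive control.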

PC-3 = assay: Cytotoxicity against human PC3 cells at 100 uM after 72 hrs by SRB assay; type: functional, cell-based; procedure, shortened: as §1
Staphylococcus aureus [3] = assay: Antimicrobial activity against tetracycline/methicillin-resistant Staphylococcus aureus XU212 after 18 hrs by MTT based broth dilution assay; type: functional; conditions: XU212, 18 h; procedure, shortened: as §2
Enterococcus faecalis [4] = assay: Antimicrobial activity against Enterococcus faecalis F1B1 assessed as zone of inhibition at 40 ug/disk after 2 days by disc diffusion method; type: functional; conditions: F1B1, 48 h, read-out: DIZ
Procedure, shortened: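 Disk diffusion on Mueller-Hinton agar spread with bacterial suspension (1 × 10^5 CFU/mL). 40 μL of a 1000 μg/mL acetone solution loaded on an 8 mm paper disk and dried before placement. Incubated 2 days at 37 °C, then diameter of the bacteria-free halo measured. Mean ± standard error of three replicates; azithromycin positive control.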

Staphylococcus aureus [5] = assay: Antimicrobial activity against […] Staphylococcus aureus ATCC 25923 after 18 hrs by MTT based broth dilution assay; type: functional; conditions: ATCC 25923, 18 h; procedure, shortened: as §2
Pyricularia oryzae = assay: Antimicrobial activity against Magnaporthe oryzae Triticum pathotype at 40 ug/disk after 5 days by disc diffusion method; type: functional, organism-based
Procedure, shortened: (§3)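 Fungi pre-grown on 10% V8 agar at 25 °C in the dark. A 4 mm mycelial agar block was centred on a 9 cm PDA plate. Paper disks (8 mm) carried 40 μL of a 1000 μg/mL acetone stock, dried, and were set 4 mm from the block. Plates incubated 5 days at 25 °C in the dark; inhibition zone measured in mm; triplicate.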

[6] = system: Colletotrichum gloeosporioides; assay: Antimicrobial activity against Colletotrichum gloeosporioides at 40 ug/disk after 5 days by disc diffusion method; type: functional, organism-based; procedure, shortened: as §3
Staphylococcus aureus [7] = assay: Antimicrobial activity against […] Staphylococcus aureus SA1199B after 18 hrs by MTT based broth dilution assay; type: functional; procedure, shortened: as §2

Row | Structure (SMILES) | Activity (HepG2) | MIC (Staphylococcus aureus [1]) [µg/mL] | Activity (Enterococcus faecalis [2]) | Activity (PC-3) | MIC (Staphylococcus aureus [3]) [µg/mL] | zone of inhibition at 40 µg/disc (Enterococcus faecalis [4]) [mm] | MIC (Staphylococcus aureus [5]) [µg/mL] | Activity (Pyricularia oryzae) | Activity [6] | MIC (Staphylococcus aureus [7]) [µg/mL]
1 | COCC1=CC[C@]2([C@H]3[C@H](C)COC(=O)[C@H]3O[C@@]2(C)OC)[C@H](O)C1=O | inactive | 256 (≈ 752 µM) | inactive | inactive | 128 (≈ 376 µM) | 5.5 | 128 (≈ 376 µM) | inactive | inactive | 256 (≈ 752 µM)
2 | CC1C(=O)[C@@H](O)[C@@]23C[C@H]1O[C@]2(O)O[C@@H]1C(=O)OC[C@@H](C)[C@@H]13 (some centres undefined) | inactive | 64 (≈ 215 µM) | inactive | inactive | 64 (≈ 215 µM) |  | 64 (≈ 215 µM) | inactive | inactive | 128 (≈ 429 µM)
3 | CC(=O)O[C@@H]1[C@@H](O)C(C)=CC[C@]12[C@H]1[C@H](C)COC(=O)[C@H]1O[C@@]2(C)O | inactive | 32 (≈ 94 µM) | inactive | inactive | 32 (≈ 94 µM) |  | 16 (≈ 47 µM) | inactive | inactive | 16 (≈ 47 µM)
4 | CCn1cc(C(=O)O)c(=O)c2cc(F)c(N3CCNCC3)cc21 [NORFLOXACIN] |  | 32 (≈ 100 µM) |  |  | 32 (≈ 100 µM) |  | 32 (≈ 100 µM) |  |  | 64 (≈ 200 µM)
5 | COCC1=CC[C@]2([C@H]3[C@H](C)COC(=O)[C@H]3O[C@@]2(C)O)[C@H](O)C1=O | inactive | 128 (≈ 392 µM) | inactive | inactive | 128 (≈ 392 µM) |  | 64 (≈ 196 µM) | inactive | inactive | 64 (≈ 196 µM)
6 | C[C@@H]1COC(=O)[C@H]2O[C@@](C)(O)[C@@]3(CC=C(CO)C(=O)[C@H]3O)[C@@H]12 | inactive | 128 (≈ 410 µM) | inactive | inactive | 64 (≈ 205 µM) |  | 64 (≈ 205 µM) | inactive | inactive | 128 (≈ 410 µM)
7 | Cc1ccc([C@H]2[C@H](C)COC(=O)[C@H]2O)c(O)c1O | inactive | 128 (≈ 507 µM) | inactive | inactive | 128 (≈ 507 µM) | 5.6 | 64 (≈ 254 µM) | inactive | inactive | 128 (≈ 507 µM)
8 | CC(=O)O[C@@H]1C(=O)OC[C@@H](C)[C@@H]1c1ccc(C)c(O)c1O | inactive | 64 (≈ 217 µM) | inactive | inactive | 64 (≈ 217 µM) | 9.5 |  | inactive | inactive | 128 (≈ 435 µM)
9 | CC(=O)O[C@@H]1[C@@H](OC(C)=O)C(C)=CC[C@]12[C@H]1[C@H](C)COC(=O)[C@H]1O[C@@]2(C)O | inactive |  | inactive | inactive | 64 (≈ 167 µM) | 5.5 |  | inactive | inactive | 64 (≈ 167 µM)
10 | CC1=CC[C@]2([C@H]3[C@H](C)COC(=O)[C@H]3O[C@@]2(C)O)[C@H](O)C1=O | inactive | 64 (≈ 216 µM) | inactive | inactive |  | 7.1 | 32 (≈ 108 µM) | inactive | inactive | 64 (≈ 216 µM)
11 | CC1=CC[C@]2([C@H]3[C@H](C)COC(=O)[C@H]3O[C@@]2(C)O)[C@@H](O)[C@H]1O | inactive | 64 (≈ 215 µM) | inactive | inactive |  |  | 32 (≈ 107 µM) | inactive | inactive | 64 (≈ 215 µM)
